Assay outcomes: PubChem, Sanford-Burnham Center for Chemical Genomics
Apaf-1 act: activators of human Apaf-1 apoptosome; O14727; Apaf-1 apoptosome caspase-3 activation, DEVD-Rh110 fluorescence; active compounds read low; activity change, negative = activation, % at 20 µM; 330,000 compounds, 0.31% hits; AID 489031;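 active = activity change at or below -40% at 20 µM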
Target sequence (O14727 whole entry, looked up): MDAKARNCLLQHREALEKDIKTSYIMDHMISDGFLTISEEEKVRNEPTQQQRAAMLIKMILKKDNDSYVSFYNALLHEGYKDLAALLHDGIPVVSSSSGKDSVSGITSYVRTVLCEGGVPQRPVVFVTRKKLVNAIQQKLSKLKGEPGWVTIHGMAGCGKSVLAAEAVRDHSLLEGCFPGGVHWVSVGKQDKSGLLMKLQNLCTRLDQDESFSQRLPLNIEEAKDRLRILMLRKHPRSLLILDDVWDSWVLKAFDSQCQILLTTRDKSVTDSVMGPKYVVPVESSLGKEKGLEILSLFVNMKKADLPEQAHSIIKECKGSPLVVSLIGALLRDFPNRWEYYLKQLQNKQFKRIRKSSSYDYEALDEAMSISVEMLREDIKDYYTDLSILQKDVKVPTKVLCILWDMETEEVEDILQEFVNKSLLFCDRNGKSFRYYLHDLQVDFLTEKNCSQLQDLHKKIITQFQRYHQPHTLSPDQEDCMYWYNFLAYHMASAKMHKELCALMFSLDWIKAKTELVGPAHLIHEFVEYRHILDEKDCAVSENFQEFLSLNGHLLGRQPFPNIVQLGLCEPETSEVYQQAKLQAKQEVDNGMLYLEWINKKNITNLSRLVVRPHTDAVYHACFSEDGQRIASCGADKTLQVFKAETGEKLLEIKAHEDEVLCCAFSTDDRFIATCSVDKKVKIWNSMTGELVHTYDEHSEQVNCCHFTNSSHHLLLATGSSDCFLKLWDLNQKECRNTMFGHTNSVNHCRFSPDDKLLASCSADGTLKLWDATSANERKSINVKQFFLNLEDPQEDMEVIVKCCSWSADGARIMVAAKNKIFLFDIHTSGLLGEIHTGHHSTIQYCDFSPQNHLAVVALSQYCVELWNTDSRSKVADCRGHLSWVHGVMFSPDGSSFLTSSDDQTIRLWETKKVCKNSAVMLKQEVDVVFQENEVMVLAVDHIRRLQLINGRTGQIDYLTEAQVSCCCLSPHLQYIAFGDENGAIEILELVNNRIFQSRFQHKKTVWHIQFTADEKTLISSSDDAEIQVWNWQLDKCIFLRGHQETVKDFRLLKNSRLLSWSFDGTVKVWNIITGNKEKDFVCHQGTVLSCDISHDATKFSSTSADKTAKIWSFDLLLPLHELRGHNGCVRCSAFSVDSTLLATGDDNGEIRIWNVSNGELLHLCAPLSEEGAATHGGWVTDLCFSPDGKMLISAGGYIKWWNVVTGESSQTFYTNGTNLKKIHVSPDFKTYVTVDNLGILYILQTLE
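Assay system – biochemical Apaf-1 apoptosome reconstitution · Medium – 20 mM HEPES buffer, pH 7.5, containing CHAPS and BSA · Incubation – 30 min preincubation, 50 min reaction, room temperature · Measured by – Caspase-3-released Rh110 fluorescence, 540 nm emission, 480 nm excitation · Read-out – Caspase-3 cleavage activity downstream of Apaf-1 activation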
Rh110 act interf: Rh110 signal interference in Apaf-1 activator counter-screen. AID 504616. 980 tested, under 10 active. fluorescence interference (activity change), % at 20 µM, hits read low. shares compounds with Apaf-1 act. Rh110 fluorescence interference, quenched caspase reaction, Ex480/Em540;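 active = mean activity change at or below -40% when tested at 20 µM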
Apaf-1 act conf2: confirmation of human Apaf-1 activators; shares compounds with Apaf-1 act; reconstituted apoptosome caspase-3 activity, DEVD-Rh110 fluorescence; active compounds read low; activity change, negative = activation, % at 20 µM; 980 compounds, 5% hits; AID 504617;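 active = mean activity change at or below -40%, meaning activation of 40% or more, at 20 µM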
Fluor interf act: counter-screen for Apaf-1 activators: fluorescence interference, dose response; fluorescence interference counterscreen, Apaf-1 activator assay; shares compounds with Apaf-1 act; EC50, µM; 55 tested, under 10 active; call rule not given here
Starred values were filed as active, the others as inactive; · = no result shown. Only a sample is shown.

SMILES	Apaf-1 act	Rh110 act interf	Apaf-1 act conf2	others
CCN1CCN(C2=C(NS(=O)(=O)c3ccc(NC(C)=O)cc3)C(=O)c3ccccc3C2=O)CC1	73.7	·	·
C#CCOCCOCCOCCNc1nc(N2CCN(C(=O)Cn3cc(CCCCN)nn3)CC2)nc(N2CCN(C(=O)[C@H](CCCCN)n3cc(CCCC)nn3)CC2)n1	41.4	·	·
CC(C)[C@H](CO)Nc1nc(Nc2ccc(Cl)c(C(=O)O)c2)c2ncn(C(C)C)c2n1	43.7	·	·
Cc1cccc(CC(=O)NCCn2c(C)cc3ccccc32)c1	41.0	·	·
COC(=O)CCC(=O)OC1(C)C(=O)C=C2C=C(C3CC3)N(CC3CC3)C=C2C1=O (centres undefined)	56.8	·	·
O=C(Cn1nnc(-c2ccccc2)n1)N/N=C/c1cc([N+](=O)[O-])ccc1O	-56.7*	-1.1	21.1
Oc1ccc(/C=N\Nc2cc(N3CCOCC3)nc(N3CCOCC3)n2)c(O)c1	85.1	·	·
COc1ccc(-n2nc(C(=O)NCC(=O)NC3CCCC(C)C3C)c3ccccc3c2=O)cc1 (centres undefined)	51.2	·	·
CCCCCc1cc(=O)oc2c(C(CCN3CCCC3)c3ccc(N(C)C)cc3)c(OC)cc(OC)c12 (centres undefined)	45.2	·	·
O=S(=O)(c1ccc(NC(=S)Nc2ccc(OC(F)F)cc2)cc1)N1CCOCC1	-65.6*	10.3	17.6
Cc1ccc(NC(=O)N(CCC#N)Cc2ccccc2)cc1	-471.1*	-13.4	2.3
COc1ccc(OC)c2sc(N(CCCN(C)C)C(=O)c3ccc(S(=O)(=O)N4CCc5ccccc5C4)cc3)nc12	54.7	·	·
CC1=NN(c2ccc(C)c(C)c2)C(=O)C1C(c1cccc(O)c1)C1C(=O)N(c2ccc(C)c(C)c2)N=C1C (centres undefined)	87.0	·	·
CC1(C(=O)NC2CCCC2)CCC(=O)N1Cc1ccccc1Cl (centres undefined)	-105.6*	-7.9	8.9
Cc1cccc(C)c1NC(=O)CN1CCN(CCCC(c2ccc(F)cc2)c2ccc(F)cc2)CC1	51.3	·	·
O=C(NCc1ccccc1)c1ccc(CN(c2ccccn2)S(=O)(=O)c2ccccc2)cc1	-114.7*	4.0	2.3
Nc1ccc2nn(-c3ccccc3)nc2c1	93.2	·	·
CN(C)CCCNC(=O)C[C@H]1C[C@H](C(=O)N2CCOCC2)[C@@]2(CCC3CCCC3)c3[nH]c4cc(-c5ccco5)ccc4c3CCN2C1=O	67.5	·	·
Cc1cccc(C)c1NC(=O)Cn1cc(C=O)c2ccccc21	-251.3*	-0.5	-42.5*	Fluor interf act=>100
COc1ccc(-c2csc(-c3ccc(O)cc3)n2)cc1	-115.7*	8.4	4.5
C#CCOCCOCCOCCNc1nc(N2CCN(C(=O)CCCCCCCCCCNC(=O)[C@H](CO)n3cc(CCCSC)nn3)CC2)nc(N2CCN(C(=O)CCCCCCCCCCNC(=O)[C@H](CCCCN)n3cc(CCO)nn3)CC2)n1	73.7	·	·
O=C(/C=C/c1ccc(-c2ccccc2[N+](=O)[O-])o1)c1ccc(Br)cc1	48.8	·	·
CCOc1ccc(-n2c(SCc3ccc([N+](=O)[O-])cc3)nnc2-c2ccc(OC)cc2)cc1	-303.7*	-4.2	17.9
O=C(O)c1ccc2c3c(ncnc13)-c1ccccc1C2=O	44.0	·	·
COc1ccc(OCCNc2c([N+](=O)[O-])c(=O)oc3ccccc23)cc1	73.3	·	·
SMILES	Apaf-1 act	Rh110 act interf	Apaf-1 act conf2	others
Cc1[nH][nH]c(=O)c1C(c1c(C)[nH][nH]c1=O)c1cn(Cc2cccc3ccccc23)c2ccccc12	94.8	·	·
O=C(CSc1nc2ccccc2s1)N/N=C/c1ccco1	-62.1*	0.1	7.5
COc1cccc2c1[C@@H]1CN(CCCCn3c(=O)[nH]c4c(sc5ncc(-c6ccccc6)nc54)c3=O)C[C@@H]1CO2	48.4	·	·
COc1ccc(NC(=O)[C@@H]2[C@@H]3C(=O)N(C4CCCCC4)C(=O)[C@@H]3C3c4ccccc4C=CN32)cc1 (some centres undefined)	51.0	·	·
CC1CC(C)CN(CCCNC(=O)CN2C(=O)c3cccnc3Oc3ccc(Cl)cc32)C1 (centres undefined)	-148.2*	-1.1	8.6
CCOc1ccccc1NC(=O)CCS(=O)(=O)c1ccc(Br)cc1	-219.8*	12.4	-128.1*	Fluor interf act=>100
c1ccc(C2(CN3CCNC[C@H]3Cc3cccc4ccccc34)CC2)cc1	53.0	·	·
CC1=NN(c2ccc(C)c(C)c2)C(=O)/C1=C/c1ccc2c(c1)n(C)c(=O)n2C	93.7	·	·
Nc1nnc2c(n1)CCCC2	82.8	·	·
COc1ccc(C2CC(=O)Oc3c(C(CCN4CCCC(C)C4)c4ccc(N(C)C)cc4)c(OC)cc(OC)c32)cc1 (centres undefined)	49.1	·	·
CC(C)(CS(=O)(=O)[O-])NC(=O)CC[N+](C)(C)CCO	-597.6*	7.6	-128.0*	Fluor interf act=>100
CCC(C(=O)NCc1ccco1)n1nc(C)c2c(C)n(-c3ccccc3)nc2c1=O (centres undefined)	-85.9*	1.5	13.3
CC(=O)OCC(=O)[C@@]1(O)CC[C@H]2[C@@H]3CCC4=CC(=O)CC[C@]4(C)[C@H]3[C@@H](O)C[C@@]21C	-4.0	·	·
O=C(Cn1ncn2c(cc3ccccc32)c1=O)NCCc1cccs1	-392.3*	6.1	7.0
O=C(/C=C/c1ccc(O)c(O)c1)O[C@@H]1C[C@](O)(C(=O)O)C[C@@H](O)[C@H]1O	-3.1	·	·
NC(=O)/C(=C/c1ccc2c(c1)OCO2)NC(=O)c1ccco1	-43.8*	1.1	1.3
Cc1cccc(C)c1OCc1cc(C(=O)NCC2CCCCC2)no1	-56.9*	2.4	13.4
O=C1c2ccccc2-c2onc3c(N4CCN(CCO)CC4)cc(N4CCN(C(=O)c5ccco5)CC4)c1c23	52.4	·	·
Cc1cc(O)c(C(C)C)cc1N=Cc1cc([N+](=O)[O-])ccc1O	44.5	·	·
Cc1ccc(S(=O)(=O)Nc2ccc3c(c2)CC(=O)N([C@H](C)CO)C[C@@H](C)[C@H](CN(C)Cc2ccc(-c4ccccc4)cc2)O3)cc1	41.0	·	·
CCCCCN(C(=O)NC(=O)Nc1nncs1)S(C)(=O)=O	-46.3*	-2.0	7.2
COc1ccccc1-c1oc2ccccc2c1C#CC1(N)CCCCC1	68.1	·	·
CCCCCCCCCCCCCCCC[N+](C)(C)CC	87.5	·	·
CC(C)Cc1nnc(NC(=O)C2CSC3(C)CCC(=O)N23)s1 (centres undefined)	-83.4*	5.7	12.9
CC(C)Oc1ccc(C2NC(=O)c3ccccc3O2)cc1 (centres undefined)	-97.8*	1.4	2.5
SMILES	Apaf-1 act	Rh110 act interf	Apaf-1 act conf2	others
CCc1ccc(N=C2NC(=O)/C(=C/c3cc(Br)c(OCC(=O)O)c(OC)c3)S2)cc1	-99.4*	6.2	-66.8*	Fluor interf act=>100
CN(C)CCCN(C(=O)c1ccc(C(=O)c2ccccc2)cc1)c1nc2cc3c(cc2s1)OCO3	60.3	·	·
COc1ccccc1C(=O)Nc1ccc(Oc2nnc(-c3ccc(C)cc3)c3ccccc23)cc1	40.1	·	·
O=C(CCc1ccccc1)N[C@@H]1c2ccccc2CC[C@H]1OCc1ccccc1	-41.2*	2.4	6.3
O=C1N(c2ccccc2)c2ccccc2C1(Cc1ccncc1)Cc1ccncc1	5.4	·	·
FC(F)(F)c1cc(CO[C@@H]2CCCN[C@@H]2c2ccccc2)cc(C(F)(F)F)c1	47.3	·	·
COc1cc(/C=C2\C(=O)N(CCC#N)N=C2C)c(Br)cc1OC(C)C	78.5	·	·
CCN1CCN(S(=O)(=O)c2ccc(Cl)c(C(=O)N(C)Cc3cccs3)c2)CC1	57.8	·	·
CC1=CC(C)(C)N2C(=O)C(=Nc3ccc(O)cc3)c3cccc1c32	90.2	·	·
N#Cc1c(N)sc(=S)c2c1CCN(Cc1ccccc1)C2	95.5	·	·
CCN(CC(=O)NCc1cccs1)C(=O)C1CC(=O)N(c2ccc(OC)cc2OC)C1 (centres undefined)	51.4	·	·
